Measurements reported in ChEMBL document CHEMBL3091355, “Designing and synthesis of novel antimicrobial heterocyclic analogs of fatty acids” (2013).
Values after ≈ are worked out from the molar mass of the structure shown.

How the values were obtained:
Type in all cases: functional
[1] = test system: Pseudomonas aeruginosa; assay: Antibacterial activity against Pseudomonas aeruginosa ATCC 27853 after 24 hrs by disc diffusion method
Outline: (§1)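 Disk diffusion on agar; activity measured as the halo zone of inhibition around the disk.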

[2] = test system: Candida parapsilosis; assay: Antifungal activity against Candida parapsilosis after 20 hrs by agar dilution method; conditions: Lodderomyces parapsilosis
[3] = test system: Candida tropicalis; assay: Antifungal activity against Candida tropicalis clinical isolate after 20 hrs by agar dilution method
[4] = test system: Streptococcus pyogenes; assay: Antibacterial activity against Streptococcus pyogenes clinical isolate after 24 hrs by broth micro dilution method
[5] = test system: Pichia kudriavzevii; assay: Antifungal activity against Candida krusei after 20 hrs by agar dilution method
[6] = test system: Escherichia coli; assay: Antibacterial activity against Escherichia coli ATCC 25922 after 24 hrs by broth micro dilution method; conditions: ATCC 25922, 24 h
Outline: (§2)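 MIC by broth microdilution; growth read visually and spectrophotometrically. MIC taken as the lowest concentration giving complete inhibition of bacterial growth.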

[7] = test system: Candida parapsilosis; assay: Fungicidal activity against Candida parapsilosis clinical isolate by micro dilution method; conditions: Lodderomyces parapsilosis
[8] = test system: Candida parapsilosis; assay: Antifungal activity against Candida parapsilosis clinical isolate after 20 hrs by agar dilution method; conditions: Lodderomyces parapsilosis
[9] = test system: Escherichia coli; assay: Bactericidal activity against Escherichia coli ATCC 25922 after 18 to 24 hrs; conditions: read-out: MBC99.9
Outline: (§3)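 MBC taken as the lowest concentration that killed the bacteria completely.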

[10] = test system: Candida dubliniensis; assay: Antifungal activity against Candida dubliniensis after 20 hrs by agar dilution method
[11] = test system: Candida tropicalis; assay: Fungicidal activity against Candida tropicalis by micro dilution method
[12] = test system: Candida dubliniensis; assay: Fungicidal activity against Candida dubliniensis by micro dilution method
[13] = test system: Streptococcus pyogenes; assay: Antibacterial activity against Streptococcus pyogenes clinical isolate after 24 hrs by disc diffusion method
[14] = test system: Klebsiella pneumoniae; assay: Antibacterial activity against Klebsiella pneumoniae clinical isolate after 24 hrs by disc diffusion method
[15] = test system: Pseudomonas aeruginosa; assay: Antibacterial activity against Pseudomonas aeruginosa ATCC 27853 after 24 hrs by broth micro dilution method; conditions: ATCC 27853, 24 h; outline: as §2
[16] = test system: Candida tropicalis; assay: Fungicidal activity against Candida tropicalis clinical isolate by micro dilution method
[17] = test system: Pseudomonas aeruginosa; assay: Bactericidal activity against Pseudomonas aeruginosa ATCC 27853 after 18 to 24 hrs; conditions: read-out: MBC99.9; outline: as §3
[18] = test system: Escherichia coli; assay: Antibacterial activity against Escherichia coli ATCC 25922 after 24 hrs by disc diffusion method; outline: as §1
[19] = test system: Candida albicans; assay: Fungicidal activity against Candida albicans clinical isolate by micro dilution method
[20] = test system: Candida albicans; assay: Antifungal activity against Candida albicans clinical isolate after 20 hrs by agar dilution method
[21] = test system: Candida albicans; assay: Fungicidal activity against Candida albicans by micro dilution method
[22] = test system: Nakaseomyces glabratus; assay: Fungicidal activity against Candida glabrata by micro dilution method
[23] = test system: Candida albicans; assay: Antifungal activity against Candida albicans after 20 hrs by agar dilution method
Outline: (§4)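 Clinical Candida isolates purified and subcultured on SC, SCC and PDA media before testing. Compounds were dissolved in DMSO as a stock, then diluted into solid PDA medium to final concentrations of 0.0312 to 256.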

[24] = test system: Staphylococcus aureus; assay: Antibacterial activity against Staphylococcus aureus after 24 hrs by broth micro dilution method; outline: as §2
[25] = test system: Klebsiella pneumoniae; assay: Antibacterial activity against Klebsiella pneumoniae clinical isolate after 24 hrs by broth micro dilution method
[26] = test system: Candida tropicalis; assay: Antifungal activity against Candida tropicalis after 20 hrs by agar dilution method
[27] = test system: Nakaseomyces glabratus; assay: Antifungal activity against Candida glabrata after 20 hrs by agar dilution method
[28] = test system: Pichia kudriavzevii; assay: Fungicidal activity against Candida krusei by micro dilution method
[29] = test system: Candida parapsilosis; assay: Fungicidal activity against Candida parapsilosis by micro dilution method; conditions: Lodderomyces parapsilosis
[30] = test system: Klebsiella pneumoniae; assay: Bactericidal activity against Klebsiella pneumoniae clinical isolate after 18 to 24 hrs; conditions: read-out: MBC99.9
[31] = test system: Streptococcus pyogenes; assay: Bactericidal activity against Streptococcus pyogenes clinical isolate after 18 to 24 hrs; conditions: read-out: MBC99.9
[32] = test system: Staphylococcus aureus; assay: Antibacterial activity against Staphylococcus aureus after 24 hrs by disc diffusion method; outline: as §1
[33] = test system: Staphylococcus aureus; assay: Bactericidal activity against Staphylococcus aureus after 18 to 24 hrs; conditions: read-out: MBC99.9; outline: as §3
[34] = test system: Candida albicans; assay: Antifungal activity against fluconazole, itraconazole-resistant Candida albicans clinical isolate after 20 hrs by agar dilution method; outline: as §4
[35] = test system: Candida tropicalis; assay: Antifungal activity against fluconazole, itraconazole-resistant Candida tropicalis clinical isolate after 20 hrs by agar dilution method; outline: as §4
[36] = test system: Candida tropicalis; assay: Fungicidal activity against fluconazole, itraconazole-resistant Candida tropicalis clinical isolate by micro dilution method

Row | SMILES | diameter of the inhibition zone (DIZ) [1] | MIC90 [2] | MIC90 [3] | MIC90 [5] | MFC [7] | MIC90 [8] | MIC90 [10] | MFC [11] | MFC [12] | MFC [16] | diameter of the inhibition zone (DIZ) [18] | MFC [19] | MIC90 [20] | MFC [21] | MFC [22] | MIC90 [23] | MIC90 [26] | MIC90 [27] | MFC [28] | MFC [29] | also measured
1 | CCCC1=NOC(CCCCCCCCC(=O)OC)C1 (stereo not given) | 30.1 mm | > 256 µg/mL | > 256 µg/mL | > 256 µg/mL | > 256 µg/mL | > 256 µg/mL | > 256 µg/mL | > 256 µg/mL | > 256 µg/mL | 128 µg/mL (≈ 452 µM) | 25.1 mm | 128 µg/mL (≈ 452 µM) | > 256 µg/mL | > 256 µg/mL | > 256 µg/mL | > 256 µg/mL | > 256 µg/mL | > 256 µg/mL | > 256 µg/mL | > 256 µg/mL | MIC [4]: 50 µg/mL (≈ 176 µM); MIC [6]: 100 µg/mL (≈ 353 µM); MBC [9]: > 100 µg/mL; diameter of the inhibition zone (DIZ) [13]: 20.2 mm; diameter of the inhibition zone (DIZ) [14]: 17.1 mm; MIC [15]: 100 µg/mL (≈ 353 µM); MBC [17]: > 100 µg/mL; MIC [24]: 50 µg/mL (≈ 176 µM); MIC [25]: 100 µg/mL (≈ 353 µM); MBC [30]: > 100 µg/mL; MBC [31]: 100 µg/mL (≈ 353 µM); diameter of the inhibition zone (DIZ) [32]: 18.1 mm; MBC [33]: > 100 µg/mL
2 | CCCCCC1C(CCC)=NOC1CC[C@H](O)CCCCCCCC(=O)OC (stereo not given in full) | 31.8 mm | 32 µg/mL (≈ 80.5 µM) | 64 µg/mL (≈ 161 µM) | 128 µg/mL (≈ 322 µM) | > 256 µg/mL | 128 µg/mL (≈ 322 µM) | 128 µg/mL (≈ 322 µM) | > 256 µg/mL | > 256 µg/mL | > 128 µg/mL | 26.5 mm | 256 µg/mL (≈ 644 µM) | 64 µg/mL (≈ 161 µM) | > 256 µg/mL | 128 µg/mL (≈ 322 µM) | 128 µg/mL (≈ 322 µM) | 128 µg/mL (≈ 322 µM) | 64 µg/mL (≈ 161 µM) | > 256 µg/mL | > 256 µg/mL | MIC [4]: 25 µg/mL (≈ 62.9 µM); MIC90 [34]: > 256 µg/mL; MIC [6]: 25 µg/mL (≈ 62.9 µM); MBC [9]: 100 µg/mL (≈ 252 µM); diameter of the inhibition zone (DIZ) [13]: 22.4 mm; MIC90 [35]: > 256 µg/mL; diameter of the inhibition zone (DIZ) [14]: 18.9 mm; MIC [15]: 50 µg/mL (≈ 126 µM); MBC [17]: 100 µg/mL (≈ 252 µM); MIC [24]: 25 µg/mL (≈ 62.9 µM); MIC [25]: 25 µg/mL (≈ 62.9 µM); MBC [30]: 100 µg/mL (≈ 252 µM); MBC [31]: 50 µg/mL (≈ 126 µM); diameter of the inhibition zone (DIZ) [32]: 20.8 mm; MBC [33]: 100 µg/mL (≈ 252 µM)
3 | CCCCCCCCC1C(CCC)=NOC1CCCCCCCC(=O)OC (stereo not given) | 31.3 mm | > 256 µg/mL | 128 µg/mL (≈ 335 µM) | > 256 µg/mL | > 256 µg/mL | 128 µg/mL (≈ 335 µM) | 128 µg/mL (≈ 335 µM) | > 256 µg/mL | > 256 µg/mL | > 256 µg/mL | 26.7 mm | > 256 µg/mL | 128 µg/mL (≈ 335 µM) | 256 µg/mL (≈ 671 µM) | > 256 µg/mL | 128 µg/mL (≈ 335 µM) | 128 µg/mL (≈ 335 µM) | 128 µg/mL (≈ 335 µM) | > 256 µg/mL | > 256 µg/mL | MIC [4]: 25 µg/mL (≈ 65.5 µM); MIC90 [34]: > 256 µg/mL; MFC [36]: 128 µg/mL (≈ 335 µM); MIC [6]: 25 µg/mL (≈ 65.5 µM); MBC [9]: 50 µg/mL (≈ 131 µM); diameter of the inhibition zone (DIZ) [13]: 22.3 mm; MIC90 [35]: > 256 µg/mL; diameter of the inhibition zone (DIZ) [14]: 18.5 mm; MIC [15]: 25 µg/mL (≈ 65.5 µM); MBC [17]: 50 µg/mL (≈ 131 µM); MIC [24]: 25 µg/mL (≈ 65.5 µM); MIC [25]: 25 µg/mL (≈ 65.5 µM); MBC [30]: 100 µg/mL (≈ 262 µM); MBC [31]: 50 µg/mL (≈ 131 µM); diameter of the inhibition zone (DIZ) [32]: 21.6 mm; MBC [33]: 100 µg/mL (≈ 262 µM)
4 | CCC(C)n1ncn(-c2ccc(N3CCN(c4ccc(OCC5COC(Cn6cncn6)(c6ccc(Cl)cc6Cl)O5)cc4)CC3)cc2)c1=O (stereo not given) [ITRACONAZOLE] |  | 0.6 µg/mL (≈ 0.85 µM) | 1 µg/mL (≈ 1.42 µM) | 0.6 µg/mL (≈ 0.85 µM) |  | 0.25 µg/mL (≈ 0.354 µM) | > 256 µg/mL | > 256 µg/mL | > 256 µg/mL | > 256 µg/mL |  | > 256 µg/mL | 0.12 µg/mL (≈ 0.17 µM) | > 256 µg/mL | > 256 µg/mL | > 256 µg/mL | > 256 µg/mL | 0.12 µg/mL (≈ 0.17 µM) | 0.12 µg/mL (≈ 0.17 µM) | 0.5 µg/mL (≈ 0.709 µM) | 
5 | OC(Cn1cncn1)(Cn1cncn1)c1ccc(F)cc1F [FLUCONAZOLE] |  | 4 µg/mL (≈ 13.1 µM) | 16 µg/mL (≈ 52.2 µM) | 32 µg/mL (≈ 104 µM) | 1 µg/mL (≈ 3.27 µM) | 0.5 µg/mL (≈ 1.63 µM) | 2 µg/mL (≈ 6.53 µM) | 256 µg/mL (≈ 836 µM) | > 256 µg/mL | 256 µg/mL (≈ 836 µM) |  | > 256 µg/mL | 8 µg/mL (≈ 26.1 µM) | > 256 µg/mL | 128 µg/mL (≈ 418 µM) | > 256 µg/mL | 32 µg/mL (≈ 104 µM) | 8 µg/mL (≈ 26.1 µM) | > 256 µg/mL | 32 µg/mL (≈ 104 µM) | 
6 | O=C(O)c1cn(C2CC2)c2cc(N3CCNCC3)c(F)cc2c1=O [CIPROFLOXACIN] | 32 mm |  |  |  |  |  |  |  |  |  | 27 mm |  |  |  |  |  |  |  |  |  | diameter of the inhibition zone (DIZ) [32]: 22 mm
7 | CCCc1cc(CCCCCCCCC(=O)O)on1 | 31.2 mm | 128 µg/mL (≈ 479 µM) | 128 µg/mL (≈ 479 µM) | > 256 µg/mL | > 256 µg/mL | 256 µg/mL (≈ 957 µM) | 128 µg/mL (≈ 479 µM) | > 256 µg/mL | 256 µg/mL (≈ 957 µM) | > 256 µg/mL | 25.7 mm | > 256 µg/mL | > 256 µg/mL | > 256 µg/mL | > 256 µg/mL | > 256 µg/mL | > 256 µg/mL | 128 µg/mL (≈ 479 µM) | > 256 µg/mL | > 256 µg/mL | MIC [4]: 50 µg/mL (≈ 187 µM); MIC [6]: 50 µg/mL (≈ 187 µM); MBC [9]: 100 µg/mL (≈ 374 µM); diameter of the inhibition zone (DIZ) [13]: 21.6 mm; diameter of the inhibition zone (DIZ) [14]: 18.3 mm; MIC [15]: 100 µg/mL (≈ 374 µM); MBC [17]: > 100 µg/mL; MIC [24]: 50 µg/mL (≈ 187 µM); MIC [25]: 50 µg/mL (≈ 187 µM); MBC [30]: > 100 µg/mL; MBC [31]: 100 µg/mL (≈ 374 µM); diameter of the inhibition zone (DIZ) [32]: 19.2 mm; MBC [33]: 100 µg/mL (≈ 374 µM)
